# Screens: PubChem, Sanford-Burnham Center for Chemical Genomics
# eIF4H FP inh: inhibitors of RNA binding by human eIF4H; Q15056; eIF4H fluorescence polarization binding assay; inhibition, % at 35 µM; actives 0.94% (n = 290,000);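 further: calls also rest on retests at 20 µM and on dose response follow-up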
# SKN-1 block: inhibitors of C. elegans SKN-1. actives 0.49% (n = 360,000). inhibition, % at 21.8 µM. C. elegans VP596 Pgst-4::GFP/RFP ratio, acrylamide-induced, 24 h;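 active means interference check ratio from 0.5 to 1.5 plus GFP to RFP signal ratio inhibition reaching or exceeding a fixed threshold, cut at about 30% in these data, passing the limit was not always enough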
# PABP FP inh: blocks human PABP binding to poly(A) RNA; calls only at 35 µM; actives 1% (n = 290,000); P11940; fluorescence polarization;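 further: calls also rest on retests at 20 µM and on dose response follow-up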
# PABP1 MLLE inh: inhibitors of microRNA-mediated deadenylation, human PABP1 MLLE binding | P11940 | GST-MLLE / FITC-PAM2 fluorescence polarization | inhibition, % at 20 µM | actives 0.36% (n = 360,000) | AID 588489; in the data active means inhibition above about 35%, passing the limit was not always enough;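 further: plate controls were DMSO wells with GST-MLLE for no effect and wells lacking GST-MLLE protein for full effect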
# MT1-MMP act inh: inhibitors of human MT1-MMP activation | actives 0.061% (n = 360,000) | HT1080 RFP-PRO-GFP cells, GFP/RFP ratio fluorescence, overnight; percent of plate control window, DMSO zero | P50281 | AID 651647 | GFP/RFP ratio change, % at 20 µM;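 active means GFP/RFP ratio change of at least 30% with cell ATP level not reduced by more than half and red fluorescence within 50% of control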
#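 Assay system: HT1080 cells carrying an RFP-PRO-GFP reporter | Dosing: Single dose of 20 µM compound, 1% DMSO final | Incubation: Cells overnight before dosing, compound overnight, 37 °C, 5% CO2 | Evaluation: GFP/RFP fluorescence ratio | Control set: DMSO and RFP-L50D-GFP cell wells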
# MT1-MMP conf: MT1-MMP (human) activation inhibition, single-concentration validation; shares compounds with MT1-MMP act inh; HT1080 RFP-PRO-GFP cells, GFP and RFP fluorescence ratio, overnight; inhibition, % at 20 µM; actives 10% (n = 200); AID 652235;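 active means inhibition of at least 50% in the primary cell screen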
# An asterisk follows results filed as active; i = inactive; u = inconclusive; x = no result given; + = active, no number. The list is not random: actives were taken first. Their share in the collection is about 1.8%. Unless noted, how the calls were made is not given here.
SMILES,eIF4H FP inh,SKN-1 block,PABP FP inh,PABP1 MLLE inh,MT1-MMP act inh,others
CCCCn1c(O)c(C(C)=NC(C)c2ccccc2)c(=O)[nH]c1=O (configuration not stated),+,14,+,-3,10,
Nc1cc2nc3ccccc3nc2cc1N,91*,15,+,97,-3,
O=C(O)CCn1cc(C=C2C(=O)NC(=S)NC2=O)c(-c2cc3ccccc3oc2=O)n1,-12,17,i,11,-4,
C=CCN1C(=O)/C(=C/c2cccs2)C(=O)NC1=S,67,15,+,35,35*,MT1-MMP conf=8
COC(=O)C1=C(c2ccc(OC(F)(F)F)cc2)C[C@@H]2CC[C@H]1N2C(=O)NCCc1ccccc1,x,-5,x,1,31*,MT1-MMP conf=2
O=C(CF)NC(Nc1cccc2cccnc12)C(Cl)(Cl)Cl (configuration not stated),-8,7,i,-11,49*,MT1-MMP conf=4
O=C1NC(=S)N(Cc2ccco2)C(=O)/C1=C\c1cccs1,74,x,i,x,x,
CC(=O)N(C1=NCCCS1)c1ccc(F)cc1,-5,39*,i,-8,5,
COC(=O)[C@@H]1N=C(c2ccc(OC)cc2)O[C@]12C(=O)N(Cc1ccc(OC)cc1)c1ccccc12,x,16,x,x,8,
COC(=O)C1=C(c2cccc(C#N)c2)C[C@@H]2CC[C@H]1N2C(=O)NC1Cc2ccccc2C1,x,3,x,13,-4,
Nc1nnc(P(c2ccccc2)c2ccccc2)s1,-5,-11,i,34,-1,
C[C@@H]1CN([C@@H](C)CO)C(=O)CCCn2cc(nn2)CO[C@H]1CN(C)C(=O)Oc1cccc2ccccc12,x,-5,x,6,-2,
CC[n+]1c(/C=C/N(C)c2ccccc2)sc2ccc(Cl)cc21,-7,48,i,20,52*,MT1-MMP conf=47
COC(=O)C1=C(c2ccc(F)cc2OCc2ccccc2)C[C@@H]2CC[C@H]1N2C(=O)NCc1cccc(C(F)(F)F)c1,x,3,x,5,-9,
CC1=NNC(=O)C1Br (configuration not stated),x,15,x,-125,0,
COc1ccc(CC2C(=O)NC(=O)NC2=O)c(OC)c1,8,9,i,5,0,
O=C(NCC1=C(c2cccc3ccccc23)C[C@@H]2CC[C@H]1N2Cc1ccco1)c1cccs1,x,6,x,-3,-6,
CCOc1ccc2nc(N=Nc3c(O)[nH]c(=S)[nH]c3=O)sc2c1,8,21,i,-12,59*,MT1-MMP conf=35
COc1cccc(C2CCN(C)C2)c1 (configuration not stated),x,3,x,-1,3,
CC(C)[N+](C)(CCC(C(N)=O)(c1ccccc1)c1ccccc1)C(C)C,12*,11,i,-28,-1,
COc1cc2c(cc1OC)-c1c3c(cc4c1[C@@H](C2)N(C)CC4)OCO3,16,1,i,-33,33*,MT1-MMP conf=2
CCOc1ccc(-n2c(O)c(N=Nc3c(C)n(C)n(-c4ccccc4)c3=O)c(=O)[nH]c2=O)cc1,-6,13,i,-31,6,
CCCc1nc2ccccc2c(=O)n1-c1cccc(OC)c1,-2,11,i,-4,0,
COc1ccc(NC(=S)N2Cc3ccccc3-n3nncc3C2)c(OC)c1,x,-9,x,-84,-4,
CC(C)OC(=O)c1c(N)n(CC2CCCO2)c2nc3ccccc3nc12 (configuration not stated),-4,4,i,7,37*,MT1-MMP conf=2
SMILES,eIF4H FP inh,SKN-1 block,PABP FP inh,PABP1 MLLE inh,MT1-MMP act inh,others
Cn1c(O)c(C(c2ccncc2)c2c(O)n(C)c(=S)n(C)c2=O)c(=O)n(C)c1=S,-4,15,i,-2,0,
O=C1CC2OCC=C3CN4CCC56c7ccccc7N1C5C2C3CC46O (configuration not stated),x,-13,x,10,2,
CN1[C@H]2CC[C@@H]1C(C(=O)N1CCOCC1)=C(O)C2,x,2,x,5,3,
Cc1ccc(N2C(=O)NC(=O)C3(Cc4ccccc4N4CCCC43)C2=O)cc1 (configuration not stated),16,59*,i,-7,-10,
c1ccc(P(c2ccccn2)c2ccccn2)cc1,0,9,i,44*,-5,
S=C(c1ccc(Cl)cc1)N1CCOCC1,-14,3,i,44*,3,
COc1cc(CN2C(=O)NC(=O)C3(Cc4cc(C)ccc4N(C)C3)C2=O)cc(OC)c1 (configuration not stated),-3,14,i,28,-3,
FC(F)(F)c1cccc(NC2=NCCS2)c1,x,14,x,-20,5,
O=C(O)c1cccc2c1NC(C(=O)O)C1CC(Sc3ccccc3[N+](=O)[O-])C(Cl)C21 (configuration not stated),96,7,i,34,38*,MT1-MMP conf=0
